Where a SMILES comes first, the peptide text is derived from it. The star is where a group is joined. Cbz = O=C(OCc1ccccc1)*
Assays:
[1] = test system: estrogen receptor (ERE-tk-luc reporter) in MCF-7 cells; assay: ERE-tk-luc luciferase transactivation assay in MCF-7 cells; format: cell-based, human; settings: MCF-7, 10 μM compound, 24 h, RLU normalized to no compound added
[2] = biological target: GFP-GRER chimera (N-terminus of the glucocorticoid receptor fused to the human ERα ligand binding domain) (Homo sapiens, UniProt P03372); assay: GFP-GRER nuclear translocation high-content imaging assay in 6020 cells; format: cell-based
[3] = test system: estradiol-mediated transactivation (ERE-tk-luc) in MCF-7 cells; assay: Estradiol competition transactivation luciferase reporter assay in MCF-7 cells; format: cell-based, human
Method in brief: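 MCF-7 cells moved to phenol red–free DMEM with 10% charcoal-stripped FBS for 24 h, then plated at 100,000 cells/well (96-well). Next day each well was transfected with 200 ng ERE-tk-luc plasmid using Lipofectamine LTX. Cells then received 100 nM estradiol alone, test compound alone (100 nM), or estradiol plus 100 nM, 1 μM or 10 μM test compound. Bright-Glo luminescence was read, and RLU normalized to no-compound wells. Triplicates, three biological replicates.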

[4] = MCF-7, 100 nM estradiol + 10 μM compound

GFP-GRER chimera (N-terminus of the glucocorticoid receptor fused to the human ERα ligand binding domain), sequence (P03372 302-595, change not shown): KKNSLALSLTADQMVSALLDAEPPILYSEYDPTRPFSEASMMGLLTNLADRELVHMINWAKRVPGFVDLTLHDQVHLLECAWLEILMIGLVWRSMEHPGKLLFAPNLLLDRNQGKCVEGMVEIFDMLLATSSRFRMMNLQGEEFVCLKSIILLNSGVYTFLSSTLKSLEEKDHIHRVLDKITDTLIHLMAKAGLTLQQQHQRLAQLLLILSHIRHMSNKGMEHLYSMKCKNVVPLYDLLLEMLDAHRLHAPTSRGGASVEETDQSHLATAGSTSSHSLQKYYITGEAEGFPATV
GFP-GRER chimera (N-terminus of the glucocorticoid receptor fused to the human ERα ligand binding domain), sequence (P06536 1-565, change not shown, further chain): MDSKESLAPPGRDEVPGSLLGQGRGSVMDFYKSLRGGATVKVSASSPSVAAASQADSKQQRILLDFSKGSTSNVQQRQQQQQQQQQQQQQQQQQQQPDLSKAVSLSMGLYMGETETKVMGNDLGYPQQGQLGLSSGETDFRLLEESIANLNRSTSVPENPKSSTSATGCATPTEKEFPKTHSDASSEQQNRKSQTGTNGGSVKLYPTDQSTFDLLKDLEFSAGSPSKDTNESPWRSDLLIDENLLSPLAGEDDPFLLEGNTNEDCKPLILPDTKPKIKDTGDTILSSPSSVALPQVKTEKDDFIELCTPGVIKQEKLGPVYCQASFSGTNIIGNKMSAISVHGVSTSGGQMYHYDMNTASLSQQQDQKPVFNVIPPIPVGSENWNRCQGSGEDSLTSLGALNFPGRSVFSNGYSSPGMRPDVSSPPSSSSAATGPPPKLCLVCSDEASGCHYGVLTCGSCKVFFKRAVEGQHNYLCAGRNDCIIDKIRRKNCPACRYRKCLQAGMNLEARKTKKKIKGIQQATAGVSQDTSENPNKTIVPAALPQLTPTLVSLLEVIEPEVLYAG

Row | Compound | fold transactivation induction (transactivation potential) [1] | further results
1 | C[C@]12CC[C@@H]3c4ccc(O)cc4C[C@@H](CCCCCCCCC[S+]([O-])CCCC(F)(F)C(F)(F)F)[C@H]3[C@@H]1CC[C@@H]2O (stereo partly drawn) [ICI 182,780] | 0.24 | –
2 | CC(C)C[C@@H](C=O)NC(=O)[C@H](CC(C)C)NC(=O)[C@H](CC(C)C)NC(=O)OCc1ccccc1 [MG132] (Cbz-Leu-Leu-Leu-aldehyde) | 0.61 | EC50 [2]: 192 nM
3 | CC#C[C@]1(O)CC[C@H]2[C@@H]3CCC4=CC(=O)CCC4=C3[C@@H](c3ccc(N(C)C)cc3)C[C@@]21C [RU486] | 0.4 | –
4 | CC(C)C[C@H](NC(=O)[C@H](Cc1ccccc1)NC(=O)c1cnccn1)B(O)O [bortezomib] | 0.78 | decrease in estradiol-mediated transactivation ([3]; MCF-7, 100 nM estradiol + 100 nM compound): 60%; decrease in estradiol-mediated transactivation ([3]; MCF-7, 100 nM estradiol + 1 μM compound): 54%; decrease in estradiol-mediated transactivation [3, 4]: 29%; EC50 [2]: 37 nM
5 | O=C(c1ccc(OCCN2CCCCC2)cc1)c1c(-c2ccc(O)cc2)sc2cc(O)ccc12 [raloxifene] | 0.89 | –
6 | CC/C(=C(\c1ccccc1)c1ccc(OCCN(C)C)cc1)c1ccccc1 [tamoxifen] | – | decrease in estradiol-mediated transactivation [3, 4]: 51%
7 | tetrocarcin A [NSC 333856] | 1.34 | –
